Results: ChEMBL document CHEMBL1123086, “8-Substituted guanosine and 2'-deoxyguanosine derivatives as potential inducers of the differentiation of Friend erythroleukemia cells” (1985)

Key:
[1] = system: Friend erythroleukemia cells, HGPRT- (Mus musculus); experiment: Inhibitory activity against cellular replication in hypoxanthine-guanine phosphoribosyltransferase (HGPRT-) Friend murine erythroleukemia cells.; conditions: read-out: ID50 (the source's name)
[2] = system: Friend leukemia cell line; experiment: Inhibitory activity against cellular differentiation in Friend erythroleukemia cells as optimal concentration required for maximum activity.; type: functional, Mus musculus
Procedure, shortened: (§1)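 Parental Friend murine erythroleukemia cells in exponential growth, seeded at (7–8) × 10⁴ cells/mL in Dulbecco's modified Eagle's MEM with 15% fetal bovine serum and 2 mM L-glutamine under 10% CO₂. Exposed to graded 2.5-fold concentration increases. On day 6, hemoglobin-containing cells staining blue with acidic 3,3',5,5'-tetramethylbenzidine peroxide were counted cytologically and reported as percent benzidine-positive cells.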

[3] = system: Friend leukemia cell line; experiment: Inhibitory activity against cellular differentiation in Friend erythroleukemia cells as percentage of benzidine - positive cells.; type: functional, Mus musculus
Procedure, shortened: as §1

[4] = system: Friend leukemia cell line; experiment: Inhibitory activity against cellular replication in Friend erythroleukemia cells as growth inhibition.; type: functional; conditions: Mus musculus, read-out: ID50 (the source's name)
Procedure, shortened: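 Exponentially growing parental Friend erythroleukemia cells at (7–8) × 10⁴ cells/mL in DMEM with 15% FBS under 10% CO₂. Incubated with graded 2.5-fold concentration steps. Cell number was counted on day 3 with a particle counter, and percent growth inhibition was calculated from log cell number.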

Row | Structure (SMILES) | IC50 [1] [mM] | Optimal concentration [2] [mM] | Benzidine positive cells [3] [%] | IC50 [4] [mM]
1 | Nc1nc2c([nH]c(=O)n2[C@H]2C[C@H](O)[C@@H](CO)O2)c(=O)[nH]1 | 0.39 | 0.2 | 62 | 0.39
2 | Nc1nc(O)c2nc(N)n([C@@H]3O[C@H](CO)[C@@H](O)[C@H]3O)c2n1 | 1.7 | 0.4 | 34 | 1.7
3 | Nc1nc(O)c2nc(S)n([C@@H]3O[C@H](CO)[C@@H](O)[C@H]3O)c2n1 | 3.5 | 2 | 4 | 3.5
4 | Nc1nc(O)c2nc(Br)n([C@H]3C[C@H](O)[C@@H](CO)O3)c2n1 | > 5 | 7 | 20 | > 5
5 | Nc1nc(O)c2nc(OCc3ccccc3)n([C@H]3C[C@H](O)[C@@H](CO)O3)c2n1 | > 5 | 7 | 7 | > 5
6 | COc1nc2c(O)nc(N)nc2n1[C@H]1C[C@H](O)[C@@H](CO)O1 | > 5 | 5 | 22 | > 5
7 | CNc1nc2c(=O)[nH]c(N)nc2n1[C@@H]1O[C@H](CO)[C@@H](O)[C@H]1O | 4.9 | 1 | 42 | 2.9
8 | CN(C)c1nc2c(=O)[nH]c(N)nc2n1[C@@H]1O[C@H](CO)[C@@H](O)[C@H]1O | > 5 | 5 | 68 | > 5
9 | Nc1nc2c(nc(Br)n2[C@@H]2O[C@H](CO)[C@@H](O)[C@H]2O)c(=O)[nH]1 | 5.1 | 5 | 6 | 5.1
10 | Nc1nc(O)c2nc(OCc3ccccc3)n(C3O[C@H](CO)[C@@H](O)[C@H]3O)c2n1 (stereo partly specified) | > 8 | 8 | 4 | > 8
11 | [N-]=[N+]=Nc1nc2c(O)nc(N)nc2n1C1O[C@H](CO)[C@@H](O)[C@H]1O (stereo partly specified) | 3.6 | 2 | 12 | 3.6
12 | COc1nc2c(O)nc(N)nc2n1C1O[C@H](CO)[C@@H](O)[C@H]1O (stereo partly specified) | > 8 | 8 | 7 | > 8
13 | CSc1nc2c(O)nc(N)nc2n1C1O[C@H](CO)[C@@H](O)[C@H]1O (stereo partly specified) | > 8 | 5 | 11 | > 8
14 | Nc1nc(O)c2nc(NO)n(C3O[C@H](CO)[C@@H](O)[C@H]3O)c2n1 (stereo partly specified) |  | 6 | 7 | > 5
15 | CS(=O)(=O)c1nc2c(O)nc(N)nc2n1C1O[C@H](CO)[C@@H](O)[C@H]1O (stereo partly specified) | 10 | 5 | 30 | 5.4
16 | Nc1nc2c(nc(O)n2[C@@H]2O[C@H](CO)[C@@H](O)[C@H]2O)c(=O)[nH]1 [8-HYDROXYGUANOSINE] | 8 | 5 | 33 | 8
17 | Nc1nc(O)c2ncn([C@H]3C[C@H](O)[C@@H](CO)O3)c2n1 [DEOXYGUANOSINE] | 0.49 |  | 0 | 0.29
18 | C[S+](C)[O-] [DIMETHYL SULFOXIDE] |  | 200 | 70 | 
19 | Nc1nc2c(ncn2[C@@H]2O[C@H](CO)[C@@H](O)[C@H]2O)c(=O)[nH]1 [GUANOSINE] | 7.8 |  | 0 | 1.2
